ChEMBL document CHEMBL3108751, “Isomannide-based peptidomimetics as inhibitors for human tissue kallikreins 5 and 7” (ACS Med Chem Lett, 2014)
The source made the active and inactive calls. The calls are words filed in the database; no cut-off is given here.

Columns and labels:
[1] = molecular target: Kallikrein-6 (Homo sapiens) (UniProt Q92876); assay: Inhibition of human KLK6 at 1 to 500 uM after 5 mins by spectrophotometry
[2] = molecular target: Kallikrein-1 (Homo sapiens) (UniProt P06870); assay: Inhibition of human KLK1 at 1 to 500 uM after 5 mins by spectrophotometry
Kallikrein-7 [3] = molecular target: T1, Kallikrein-7 (Homo sapiens, UniProt P49862); assay: Inhibition of human recombinant KLK7 expressed in baculovirus-infected insect cell system using Abz-KLYSSKQ-Eddnp as substrate incubated for 5 mins prior to substrate addition by FRET assay
Kallikrein-5 [4] = molecular target: T2, Kallikrein-5 (Homo sapiens, UniProt Q9Y337); assay: Inhibition of human recombinant KLK5 expressed in baculovirus-infected insect cell system using Abz-KLRSSKQ-Eddnp as substrate incubated for 5 mins prior to substrate addition by FRET assay
T2 sequence (Q9Y337 whole entry): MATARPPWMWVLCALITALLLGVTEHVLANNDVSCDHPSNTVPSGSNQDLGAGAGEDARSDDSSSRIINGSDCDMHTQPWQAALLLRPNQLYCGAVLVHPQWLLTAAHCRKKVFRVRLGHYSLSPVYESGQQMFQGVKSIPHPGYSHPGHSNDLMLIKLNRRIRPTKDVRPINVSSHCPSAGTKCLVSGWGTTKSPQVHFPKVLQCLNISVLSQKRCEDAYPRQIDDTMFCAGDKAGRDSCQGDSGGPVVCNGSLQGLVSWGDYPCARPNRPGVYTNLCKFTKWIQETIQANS

Kallikrein-5 [5] = molecular target: T2, Kallikrein-5; assay: Competitive inhibition of human recombinant KLK5 expressed in baculovirus-infected insect cell system using Abz-KLRSSKQ-Eddnp as substrate incubated for 5 mins prior to substrate addition by Lineweaver-Burk plot analysis
Procedure, shortened: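 FRET substrate Abz-KLRSSKQ-EDDnp hydrolysed by KLK5, with no inhibitor and with 0.5, 1.0 and 2.0 μM inhibitor. Lineweaver–Burk plots were fitted by linear regression. Ki was taken from a secondary plot of Km/Vmax against inhibitor concentration.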

Kallikrein-7 [6] = molecular target: T1, Kallikrein-7; assay: Competitive inhibition of human recombinant KLK7 expressed in baculovirus-infected insect cell system using Abz-KLYSSKQ-Eddnp as substrate incubated for 5 mins prior to substrate addition by Lineweaver-Burk plot analysis
Procedure, shortened: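 Mechanism was assessed from rates measured without inhibitor and at three inhibitor concentrations. Lineweaver–Burk plots were used to assign the inhibition type and derive Ki.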

Homo sapiens [7] = species on record: Homo sapiens; assay: Selectivity ratio of IC50 for human recombinant KLK7 to IC50 for human recombinant KLK5
Homo sapiens [8] = species on record: Homo sapiens; assay: Selectivity ratio of IC50 for human recombinant KLK5 to IC50 for human recombinant KLK7

Chain of Kallikrein-1 (Homo sapiens) (P06870 25-262 limits assumed): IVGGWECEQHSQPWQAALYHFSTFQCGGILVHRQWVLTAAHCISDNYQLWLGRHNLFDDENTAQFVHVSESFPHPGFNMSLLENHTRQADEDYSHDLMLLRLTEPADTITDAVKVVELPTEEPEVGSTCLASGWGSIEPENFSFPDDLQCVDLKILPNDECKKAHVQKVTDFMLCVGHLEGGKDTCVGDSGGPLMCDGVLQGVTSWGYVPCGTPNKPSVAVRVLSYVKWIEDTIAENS
T1 sequence (P49862 whole entry): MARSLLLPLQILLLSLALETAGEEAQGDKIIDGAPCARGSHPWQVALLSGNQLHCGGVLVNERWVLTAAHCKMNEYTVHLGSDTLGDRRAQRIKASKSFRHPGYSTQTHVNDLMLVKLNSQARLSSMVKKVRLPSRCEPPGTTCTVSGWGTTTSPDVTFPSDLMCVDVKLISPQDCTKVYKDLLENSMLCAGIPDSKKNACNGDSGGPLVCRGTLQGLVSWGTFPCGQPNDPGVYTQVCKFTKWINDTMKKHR

SMILES | inhibition [1] | inhibition [2] | IC50 (Kallikrein-7 [3]) | IC50 (Kallikrein-5 [4]) | Ki (Kallikrein-5 [5]) | Ki (Kallikrein-7 [6]) | Ratio IC50 (Homo sapiens [7]) | Ratio IC50 (Homo sapiens [8])
CC(C)[C@@H](NC(=O)OC(C)(C)C)C(=O)N[C@H]1CO[C@H]2[C@@H]1OC[C@H]2OCc1ccccc1 | inactive | inactive | > 1000 µM | 480 µM | – | – | – | –
O=C(N[C@H]1CO[C@H]2[C@@H]1OC[C@H]2OCc1ccccc1)[C@H](Cc1ccccc1)NC(=O)[C@@H]1CCCN1C(=O)OCc1ccccc1 | inactive | inactive | 249 µM | 157 µM | – | – | – | –
CSCC[C@H](NC(=O)OC(C)(C)C)C(=O)N[C@H]1CO[C@H]2[C@@H]1OC[C@H]2OCc1ccccc1 | inactive | inactive | 457 µM | 37 µM | 26.6 µM | – | – | –
CC(C)(C)OC(=O)N[C@H](COCc1ccccc1)C(=O)N[C@H]1CO[C@H]2[C@@H]1OC[C@H]2OCc1ccccc1 | inactive | inactive | 84.5 µM | 53.9 µM | – | – | – | –
CSCC[C@H](NC(=O)OC(C)(C)C)C(=O)O[C@@H]1CO[C@H]2[C@@H]1OC[C@H]2OCc1ccccc1 | inactive | inactive | 28.7 µM | 357 µM | – | 18.4 µM | – | –
O=C(O[C@@H]1CO[C@H]2[C@@H]1OC[C@H]2OCc1ccccc1)[C@H]1CCCN1C(=O)OCc1ccccc1 | inactive | inactive | 16.6 µM | 3.7 µM | 0.3 µM | 1.9 µM | 4 | –
CC(C)(C)OC(=O)N[C@@H](CC(=O)OCc1ccccc1)C(=O)O[C@@H]1CO[C@H]2[C@@H]1OC[C@H]2OCc1ccccc1 | inactive | inactive | 10.2 µM | 4.7 µM | 0.6 µM | 1.3 µM | – | –
CC(C)(C)OC(=O)N[C@H](Cc1c[nH]c2ccccc12)C(=O)O[C@@H]1CO[C@H]2[C@@H]1OC[C@H]2OCc1ccccc1 | inactive | inactive | 59.2 µM | 377 µM | – | – | – | 6
CC(C)(C)OC(=O)N[C@@H](CCCCNC(=O)OCc1ccccc1)C(=O)N[C@H]1CO[C@H]2[C@@H]1OC[C@H]2OCc1ccccc1 | inactive | inactive | 23.6 µM | 13.3 µM | 2.4 µM | 2.9 µM | – | –
CC(C)(C)OC(=O)N[C@H](COCc1ccccc1)C(=O)O[C@@H]1CO[C@H]2[C@@H]1OC[C@H]2OCc1ccccc1 | inactive | inactive | 16 µM | 15.5 µM | 2.4 µM | 2.3 µM | – | –
CC(C)[C@@H](NC(=O)OC(C)(C)C)C(=O)O[C@@H]1CO[C@H]2[C@@H]1OC[C@H]2OCc1ccccc1 | inactive | inactive | 239 µM | 223 µM | – | – | – | –
CC(C)(C)OC(=O)N[C@H](Cc1c[nH]c2ccccc12)C(=O)N[C@H]1CO[C@H]2[C@@H]1OC[C@H]2OCc1ccccc1 | inactive | inactive | 418 µM | 39.2 µM | 28.2 µM | – | – | –
CC(C)(C)OC(=O)N[C@@H](CCCCNC(=O)OCc1ccccc1)C(=O)O[C@@H]1CO[C@H]2[C@@H]1OC[C@H]2OCc1ccccc1 | inactive | inactive | 13.7 µM | 9 µM | 0.7 µM | 1.4 µM | – | –
CC(C)(C)OC(=O)N[C@H](CCCN/C(=N\C(=O)OCc1ccccc1)NC(=O)OCc1ccccc1)C(=O)N[C@H]1CO[C@H]2[C@@H]1OC[C@H]2OCc1ccccc1 | inactive | inactive | 16.9 µM | 11.8 µM | 1.7 µM | 2.4 µM | – | –
O=C(OC1CO[C@H]2[C@@H]1OC[C@H]2OCc1ccccc1)[C@H](Cc1ccccc1)NC(=O)[C@@H]1CCCN1C(=O)OCc1ccccc1 (single isomer, unassigned) | inactive | inactive | 19.6 µM | 3.9 µM | 0.4 µM | 2.8 µM | 5 | –
CC(C)[C@H](NC(=O)OCc1ccccc1)C(=O)N[C@H](Cc1ccccc1)C(=O)N[C@H]1CO[C@H]2[C@@H]1OC[C@H]2OCc1ccccc1 | inactive | inactive | 56.6 µM | 21.7 µM | 3.4 µM | 3.8 µM | – | –
O=C(N[C@H]1CO[C@H]2[C@@H]1OC[C@H]2OCc1ccccc1)/C(=C/c1cccs1)NC(=O)c1ccccc1 (stereo in doubt) | – | – | 13.3 µM | 99.2 µM | 70.7 µM | 1.8 µM | – | –
Cc1ccc(S(=O)(=O)n2cnc(C[C@H](NC(=O)OC(C)(C)C)C(=O)N[C@H]3CO[C@H]4[C@@H]3OC[C@H]4OCc3ccccc3)c2)cc1 | inactive | inactive | 27.8 µM | 157 µM | – | 4.4 µM | – | 6
CC(C)(C)OC(=O)N1CCC[C@H]1C(=O)O[C@@H]1CO[C@H]2[C@@H]1OC[C@H]2OCc1ccccc1 | inactive | inactive | 24.4 µM | 521 µM | – | 15.6 µM | – | 21.3
O=C(N[C@H]1CO[C@H]2[C@@H]1OC[C@H]2OCc1ccccc1)[C@H]1CCCN1C(=O)OCc1ccccc1 | inactive | inactive | 23.6 µM | 321 µM | – | 15.1 µM | – | –
